Assay results: ChEMBL document CHEMBL2046403, “Biochemical and pharmacological evaluation of 4-hydroxychromen-2-ones bearing polar C-3 substituents as anticoagulants” (Eur J Med Chem, 2012); call rule not given here

Experiments:
Plasma [1] = assay: Anticoagulant activity in human plasma assessed as prothrombin time at 1 mg/ml; format: functional
Procedure, shortened: (§1)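 Frozen human plasma (blood type A+) was used. Compounds were prepared at 1 mg/mL in a vehicle of 96% EtOH, 0.9% NaCl, 20% glycerol and phosphate buffer pH 7. Prothrombin time was measured by Quick method and reported in seconds and as INR, with SD from at least three measurements.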

Plasma [2] = assay: Anticoagulant activity in Wistar albino rat plasma assessed as prothrombin time at 0.1 mg/kg, ip; format: functional; conditions: route intraperitoneal
Procedure, shortened: (§2)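 Adult Wistar rats (2.5 months, 220–250 g), three per compound and control, were given a single i.p. dose of 0.1 or 0.5 mg/kg in ethanol solution and sacrificed 24 h later. […] Plasma prothrombin time was measured by Quick method and reported in seconds and as INR, from at least three measurements.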

Plasma [3] = assay: Anticoagulant activity in Wistar albino rat plasma assessed as prothrombin time at 0.5 mg/kg, ip; format: functional; conditions: route intraperitoneal
Procedure, shortened: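 Adult Wistar rats (2.5 months, 220–250 g), three per compound and control, were given a single i.p. dose of 0.1 or 0.5 mg/kg in ethanol solution and sacrificed 24 h later. Plasma prothrombin time was measured by Quick method and reported in seconds and as INR, from at least three measurements.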

Plasma [4] = assay: Anticoagulant activity in Wistar albino rat plasma assessed as fibrinogen level; format: functional
Procedure, shortened: (§3)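 Adult albino Wistar rats (2.5 months old, 220–250 g), three per compound and control. […] Fibrin time and fibrinogen were determined on plasma. Fibrinogen was quantified by biuret method at 540 nm. At least three measurements, reported with standard deviation.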

Plasma [5] = assay: Anticoagulant activity in Wistar albino rat plasma assessed as fibrin time; format: functional; procedure, shortened: as §3
Rattus norvegicus [6] = assay: Hepatotoxicity in Wistar albino rat assessed as change in serum protein level at 0.5 mg/kg, ip measured after 24 hrs; format: toxicity, organism-based; parameters: dose 0.5 mg/kg, route intraperitoneal; conditions: in vivo
Rattus norvegicus [7] = assay: Hepatotoxicity in Wistar albino rat assessed as change in serum albumin level at 0.5 mg/kg, ip measured after 24 hrs; format: toxicity, organism-based; parameters: dose 0.5 mg/kg, route intraperitoneal; conditions: in vivo
Plasma [8] = assay: Anticoagulant activity in human plasma assessed as international normalized ratio at 1 mg/ml; format: functional; procedure, shortened: as §1
Plasma [9] = assay: Anticoagulant activity in Wistar albino rat plasma assessed as international normalized ratio at 0.1 mg/kg, ip; format: functional; conditions: route intraperitoneal; procedure, shortened: as §2
Plasma [10] = assay: Anticoagulant activity in Wistar albino rat plasma assessed as international normalized ratio at 0.5 mg/kg, ip; format: functional; conditions: route intraperitoneal; procedure, shortened: as §2
Rattus norvegicus [11] = assay: Hepatotoxicity in Wistar albino rat assessed as change in serum protein level at 0.5 mg/kg/day, ip administered for 5 days; format: toxicity, organism-based; parameters: route intraperitoneal; conditions: in vivo, 120 h
Rattus norvegicus [12] = assay: Hepatotoxicity in Wistar albino rat assessed as change in serum albumin level at 0.5 mg/kg/day, ip administered for 5 days; format: toxicity, organism-based; parameters: route intraperitoneal; conditions: in vivo, 120 h
Rattus norvegicus [13] = assay: Anticoagulant activity in Wistar rats in vivo assessed as prothrombin time
Rattus norvegicus [14] = assay: Toxicity in Wistar albino rat assessed as lethal dose at 0.5 mg/kg/day, ip administered for 5 days; format: organism-based; parameters: route intraperitoneal; conditions: in vivo, 120 h
Rattus norvegicus [15] = assay: Hepatotoxicity in Wistar albino rat assessed as change in serum bilirubin level at 0.5 mg/kg, ip measured after 24 hrs; format: toxicity, organism-based; parameters: dose 0.5 mg/kg, route intraperitoneal; conditions: in vivo
Rattus norvegicus [16] = assay: Hepatotoxicity in Wistar albino rat assessed as change in serum AST level at 0.5 mg/kg, ip measured after 24 hrs; format: toxicity, organism-based; parameters: dose 0.5 mg/kg, route intraperitoneal; conditions: in vivo
Rattus norvegicus [17] = assay: Hepatotoxicity in Wistar albino rat assessed as change in serum ALT level at 0.5 mg/kg, ip measured after 24 hrs; format: toxicity, organism-based; parameters: dose 0.5 mg/kg, route intraperitoneal; conditions: in vivo
Rattus norvegicus [18] = assay: Hepatotoxicity in Wistar albino rat assessed as change in serum ALP level at 0.5 mg/kg, ip measured after 24 hrs; format: toxicity, organism-based; parameters: dose 0.5 mg/kg, route intraperitoneal; conditions: in vivo
Rattus norvegicus [19] = assay: Hepatotoxicity in Wistar albino rat assessed as change in serum gamma-GT level at 0.5 mg/kg, ip measured after 24 hrs; format: toxicity, organism-based; parameters: dose 0.5 mg/kg, route intraperitoneal; conditions: in vivo
Rattus norvegicus [20] = assay: Hepatotoxicity in Wistar albino rat assessed as change in serum iron level at 0.5 mg/kg, ip measured after 24 hrs; format: toxicity, organism-based; parameters: dose 0.5 mg/kg, route intraperitoneal; conditions: in vivo
Plasma [21] = assay: Anticoagulant activity in Wistar albino rat plasma assessed as prothrombin time at 0.5 mg/kg/day, ip administered for 5 days measured after second dose; format: functional; conditions: route intraperitoneal
Procedure, shortened: (§4)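 Wistar rats, three per group, were dosed i.p. at 0.5 mg/kg per day over five days in ethanol solution and sacrificed on day six. Plasma prothrombin time was measured by Quick method after the second 0.5 mg/kg administration, reported in seconds and INR. Where animals were dosed more than once, PTs were averaged.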

Rattus norvegicus [22] = assay: Hepatotoxicity in Wistar albino rat assessed as change in serum gamma-GT level at 0.5 mg/kg, ip administered for 5 days measured after second compound dose; format: toxicity, organism-based; parameters: dose 0.5 mg/kg, route intraperitoneal; conditions: in vivo, 120 h
Rattus norvegicus [23] = assay: Hepatotoxicity in Wistar albino rat assessed as change in serum iron level at 0.5 mg/kg/day, ip administered for 5 days measured after second compound dose; format: toxicity, organism-based; parameters: route intraperitoneal; conditions: in vivo, 120 h
Plasma [24] = assay: Anticoagulant activity in Wistar albino rat plasma assessed as prothrombin time at 0.5 mg/kg, ip relative to untreated control; format: functional; conditions: route intraperitoneal
Procedure, shortened: (§5)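 Rats (Wistar, 220–250 g, n=3 per group) were dosed i.p. with 0.5 mg/kg compound in ethanol solution. Prothrombin time was measured in plasma by Quick method and expressed as fold of the matching control value. […] Groups were compared by one-way ANOVA with Dunnett T3 or Bonferroni post-hoc tests.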

Plasma [25] = assay: Anticoagulant activity in Wistar albino rat plasma assessed as prothrombin time at 0.5 mg/kg, ip relative to warfarin; format: functional; conditions: route intraperitoneal; procedure, shortened: as §5
Plasma [26] = assay: Anticoagulant activity in Wistar albino rat plasma assessed as international normalized ratio at 0.5 mg/kg/day, ip administered for 5 days measured after second dose; format: functional; conditions: route intraperitoneal; procedure, shortened: as §4
Rattus norvegicus [27] = assay: Hepatotoxicity in Wistar albino rat assessed as change in serum AST level at 0.5 mg/kg, ip measured after 24 hrs relative to untreated control; format: toxicity, organism-based; parameters: dose 0.5 mg/kg, route intraperitoneal; conditions: in vivo
Procedure, shortened: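 Serum AST was measured 24 h after a single 0.5 mg/kg i.p. dose (ethanol solution) in Wistar rats, three per group, by IFCC UV kinetic method at 340 nm. Activity was expressed as fold of the negative (96% ethanol) control, and compared by one-way ANOVA with post-hoc tests.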

Plasma [28] = assay: Anticoagulant activity in Wistar albino rat plasma assessed as fibrinogen level at 0.5 mg/kg/day, ip administered for 5 days; format: functional; conditions: route intraperitoneal
Procedure, shortened: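 Wistar rats (220–250 g), three per group, got one i.p. dose of 0.5 mg/kg per day for five days and were sacrificed on day six. […] Plasma fibrinogen was measured by biuret method at 540 nm.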

[29] = target: VKORC1 (Rattus norvegicus); assay: Inhibition of VKORC1
Rattus norvegicus [30] = assay: Drug metabolism in Wistar albino rat assessed as 7-hydroxycoumarin level in urine at 1 mg/kg, ip measured after 72 hrs by GC/MS analysis; conditions: in vivo
Rattus norvegicus [31] = assay: Drug metabolism in Wistar albino rat assessed as coumarin-7-glucuronide level in urine at 1 mg/kg, ip measured after 72 hrs by GC/MS analysis; conditions: in vivo
Rattus norvegicus [32] = assay: Hepatotoxicity in Wistar albino rat assessed as change in serum AST level at 0.5 mg/kg/day, ip administered for 5 days measured after second compound dose; conditions: in vivo, 120 h
Rattus norvegicus [33] = assay: Hepatotoxicity in Wistar albino rat assessed as change in serum ALT level at 0.5 mg/kg/day, ip administered for 5 days measured after second compound dose; conditions: in vivo, 120 h

| Structure (SMILES) | IC50 (Rattus norvegicus [13]) [µM] | PT (Plasma [1]) [s] | PT (Plasma [2]) [s] | PT (Plasma [3]) [s] | Activity (Plasma [4]) [g/L] | Time (Plasma [5]) [s] | Activity (Rattus norvegicus [6]) [g/L] | Activity (Rattus norvegicus [7]) [g/L] | Ratio (Plasma [8]) | Ratio (Plasma [9]) | Ratio (Plasma [10]) | Activity (Rattus norvegicus [15]) [µmol/L] | Activity (Rattus norvegicus [16]) [U/L] | Activity (Rattus norvegicus [17]) [U/L] | Activity (Rattus norvegicus [18]) [U/L] | Activity (Rattus norvegicus [19]) [U/L] | Activity (Rattus norvegicus [20]) [µmol/L] | PT (Plasma [21]) [s] | Activity (Rattus norvegicus [22]) [U/L] | Activity (Rattus norvegicus [23]) [µmol/L] | also measured |
| --- | --- | --- | --- | --- | --- | --- | --- | --- | --- | --- | --- | --- | --- | --- | --- | --- | --- | --- | --- | --- | --- |
| C/C(=C(\C#N)C(=O)O)c1c(O)c2ccccc2oc1=O | 2340 | 21 | 8.2 | 9.2 | 0.5 | 196.8 | 68.9 | 38.6 | 2.25 | 0.66 | 0.69 | – | – | – | – | – | – | – | – | – | Activity (Rattus norvegicus [11]): 68.9 g/L; Activity (Rattus norvegicus [12]): 38.6 g/L |
| CC(=O)CC(c1ccccc1)c1c(O)c2ccccc2oc1=O (stereo not given) [WARFARIN] | – | 18.5 | 10.3 | – | 1.9 | 33.4 | 59.4 | 34.5 | – | – | – | 1.3 | 277.3 | 51.5 | 170 | 3.4 | 22.3 | – | – | – | Activity (Rattus norvegicus [14]): Toxic |
| CCOC(=O)C(C(=O)OCC)=C(C)c1c(O)c2ccccc2oc1=O | 141 | 23 | 10.3 | 10.5 | 5.1 | 51.3 | 67.2 | 35.2 | 1.99 | 0.13 | 0.13 | 2 | 238.3 | 71.8 | 513 | 3.1 | 28.4 | 30 | 2.3 | 17.7 | fold change (FC) (Plasma [24]): 1.08; Activity (Plasma [25]): 86.06%; Ratio (Plasma [26]): 0.13; fold change (FC) (Rattus norvegicus [27]): 1.41; Activity (Plasma [28]): 1.6 g/L; Ki [29]: 68.9 µM; Drug metabolism (Rattus norvegicus [30]): Active; Drug metabolism (Rattus norvegicus [31]): Active; AST (Rattus norvegicus [32]): 209.9 U/L; ALT (Rattus norvegicus [33]): 55.5 U/L |

Now from value to compound, other results behind:

| IC50 (Rattus norvegicus [13]) [µM] | Structure (SMILES) | PT (Plasma [1]) [s] | PT (Plasma [2]) [s] | PT (Plasma [3]) [s] | Activity (Plasma [4]) [g/L] | Time (Plasma [5]) [s] | Activity (Rattus norvegicus [6]) [g/L] | Activity (Rattus norvegicus [7]) [g/L] | Ratio (Plasma [8]) | Ratio (Plasma [9]) | Ratio (Plasma [10]) | Activity (Rattus norvegicus [15]) [µmol/L] | Activity (Rattus norvegicus [16]) [U/L] | Activity (Rattus norvegicus [17]) [U/L] | Activity (Rattus norvegicus [18]) [U/L] | Activity (Rattus norvegicus [19]) [U/L] | Activity (Rattus norvegicus [20]) [µmol/L] | PT (Plasma [21]) [s] | Activity (Rattus norvegicus [22]) [U/L] | Activity (Rattus norvegicus [23]) [µmol/L] | also measured |
| --- | --- | --- | --- | --- | --- | --- | --- | --- | --- | --- | --- | --- | --- | --- | --- | --- | --- | --- | --- | --- | --- |
| 141 | O=c1oc2ccccc2c(O)c1-c1csc(Nc2ccc(S(=O)(=O)O)cc2)n1 | 26.5 | 10.4 | 12.4 | – | >500 | 64.9 | 40.8 | 2.6 | 0.82 | 0.84 | 1.6 | 269.7 | 58.4 | 164 | 2.4 | 19.3 | 28.6 | 2.2 | 19 | fold change (FC) (Plasma [24]): 1.27; fold change (FC) (Plasma [25]): 1.18; Ratio (Plasma [26]): 1.38; fold change (FC) (Rattus norvegicus [27]): 1.59; Activity (Plasma [28]): 0.9 g/L; Ki [29]: 44.8 µM; Drug metabolism (Rattus norvegicus [30]): Active; Drug metabolism (Rattus norvegicus [31]): Active; AST (Rattus norvegicus [32]): 207.5 U/L; ALT (Rattus norvegicus [33]): 63 U/L |
| 741 | O=c1oc2ccccc2c(O)c1-c1csc(Nc2cccc([N+](=O)[O-])c2)n1 | 24.4 | 9.6 | 14.4 | 0.6 | >500 | 64.2 | 39.7 | – | – | – | 2.2 | 294.6 | 52.4 | 225 | 2.8 | 29.7 | 28.1 | 2.6 | 17.3 | fold change (FC) (Plasma [24]): 1.48; fold change (FC) (Plasma [25]): 1.18; fold change (FC) (Rattus norvegicus [27]): 1.74; Activity (Plasma [28]): 1.74 g/L; Drug metabolism (Rattus norvegicus [30]): Active; Drug metabolism (Rattus norvegicus [31]): Active; AST (Rattus norvegicus [32]): 210.7 U/L; ALT (Rattus norvegicus [33]): 65.1 U/L |
